The M2OR odorant receptor database

Molecular target: T1, UniProt Q8VFZ6
T1 sequence (whole entry): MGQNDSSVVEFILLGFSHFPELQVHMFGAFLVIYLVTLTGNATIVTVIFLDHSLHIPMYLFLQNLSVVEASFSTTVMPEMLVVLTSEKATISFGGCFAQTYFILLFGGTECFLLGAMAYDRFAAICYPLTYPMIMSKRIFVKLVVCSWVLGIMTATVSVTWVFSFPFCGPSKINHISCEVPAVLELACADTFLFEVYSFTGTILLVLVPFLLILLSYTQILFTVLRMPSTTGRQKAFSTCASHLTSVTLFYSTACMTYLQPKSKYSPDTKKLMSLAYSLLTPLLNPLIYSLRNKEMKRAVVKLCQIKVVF
Settings: stereoisomer not certain
Method in brief: (§1)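 Assay methods differ from source to source, frequently being transient luciferase assays in mammalian cell lines. For each receptor–molecule pair, the label responsive (active) applies when the original authors judged the measured signal statistically different from baseline, and non-responsive (inactive) applies otherwise.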

Row | SMILES | odorant receptor agonist call
1 | C=CCc1ccccc1 | inactive
2 | O=c1cc(O)c2ccccc2o1 | inactive
3 | CCC1CCC(=O)O1 (centres undefined) | inactive
4 | C=CCOC(=O)Cc1ccccc1 | active

Molecular target: T2, UniProt Q8VG01
T2 sequence (whole entry): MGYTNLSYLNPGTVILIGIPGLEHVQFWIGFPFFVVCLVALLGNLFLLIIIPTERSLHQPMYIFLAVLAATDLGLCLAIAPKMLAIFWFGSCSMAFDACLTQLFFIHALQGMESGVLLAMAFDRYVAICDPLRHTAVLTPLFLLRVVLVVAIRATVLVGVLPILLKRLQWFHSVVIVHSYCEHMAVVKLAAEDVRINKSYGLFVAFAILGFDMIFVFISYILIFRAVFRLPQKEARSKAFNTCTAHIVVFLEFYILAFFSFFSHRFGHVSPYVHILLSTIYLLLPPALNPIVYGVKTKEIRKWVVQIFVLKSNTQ
Settings: stereoisomer not certain
Method in brief: as §1

Row | SMILES | odorant receptor agonist call
5 | O=CC=Cc1ccccc1 | inactive
6 | Oc1ccccc1Br | inactive
7 | O=Cc1ccc2c(c1)OCO2 | inactive
8 | C=C(C)C1CC=C(C=O)CC1 (centres undefined) | inactive
9 | C=CCc1ccccc1 | inactive
10 | OCc1ccc2c(c1)OCO2 | inactive
11 | Cc1ccc(OC(=O)Cc2ccccc2)cc1 | inactive
12 | CCCCC(Br)C(=O)O (centres undefined) | inactive
13 | O=c1cc(O)c2ccccc2o1 | inactive
14 | CCCCCCC(Br)C(=O)O (centres undefined) | active
15 | CCC1CCC(=O)O1 (centres undefined) | inactive
16 | C=CCOC(=O)Cc1ccccc1 | inactive
17 | COc1ccc(C=O)cc1 | inactive
18 | O=Cc1ccccc1 | inactive
19 | CSSC | inactive
20 | CC(C=O)Cc1ccc2c(c1)OCO2 (centres undefined) | inactive

Molecular target: T3, UniProt Q8VG22
T3 sequence (whole entry): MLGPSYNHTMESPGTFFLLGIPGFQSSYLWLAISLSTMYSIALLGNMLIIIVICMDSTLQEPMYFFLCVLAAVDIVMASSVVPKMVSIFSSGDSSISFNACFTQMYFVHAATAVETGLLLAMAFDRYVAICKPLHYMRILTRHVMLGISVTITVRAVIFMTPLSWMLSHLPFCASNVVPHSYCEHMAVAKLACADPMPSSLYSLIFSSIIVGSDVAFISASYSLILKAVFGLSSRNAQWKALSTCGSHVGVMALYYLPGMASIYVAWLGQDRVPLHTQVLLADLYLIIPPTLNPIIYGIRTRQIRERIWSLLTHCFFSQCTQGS
Settings: stereoisomer not certain
Method in brief: as §1

Row | SMILES | odorant receptor agonist call
21 | C=CCc1ccccc1 | inactive
22 | O=c1cc(O)c2ccccc2o1 | active
23 | CCC1CCC(=O)O1 (centres undefined) | inactive
24 | C=CCOC(=O)Cc1ccccc1 | inactive

Molecular target: T4, UniProt Q8VG27
T4 sequence (whole entry): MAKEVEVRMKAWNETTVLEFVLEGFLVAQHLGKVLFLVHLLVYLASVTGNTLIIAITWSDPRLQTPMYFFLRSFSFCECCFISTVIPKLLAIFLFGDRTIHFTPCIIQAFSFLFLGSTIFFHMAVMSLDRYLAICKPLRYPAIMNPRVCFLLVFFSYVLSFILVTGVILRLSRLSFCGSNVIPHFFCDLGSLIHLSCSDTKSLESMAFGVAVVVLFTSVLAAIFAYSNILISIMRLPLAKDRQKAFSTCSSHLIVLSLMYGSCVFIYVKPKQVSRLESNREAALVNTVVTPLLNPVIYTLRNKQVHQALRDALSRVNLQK
Settings: stereoisomer not certain
Method in brief: as §1

Row | SMILES | odorant receptor agonist call
25 | O=CC=Cc1ccccc1 | inactive
26 | Oc1ccccc1Br | inactive
27 | O=Cc1ccc2c(c1)OCO2 | inactive
28 | C=C(C)C1CC=C(C=O)CC1 (centres undefined) | inactive
29 | OCc1ccc2c(c1)OCO2 | inactive
30 | Cc1ccc(OC(=O)Cc2ccccc2)cc1 | inactive
31 | CCCCC(Br)C(=O)O (centres undefined) | inactive
32 | O=c1cc(O)c2ccccc2o1 | inactive
33 | CCCCCCC(Br)C(=O)O (centres undefined) | inactive
34 | C=CCOC(=O)Cc1ccccc1 | inactive
35 | COc1ccc(C=O)cc1 | inactive
36 | O=Cc1ccccc1 | inactive
37 | CSSC | inactive
38 | CC(C=O)Cc1ccc2c(c1)OCO2 (centres undefined) | inactive

Molecular target: T5, UniProt Q8VG49
T5 sequence (whole entry): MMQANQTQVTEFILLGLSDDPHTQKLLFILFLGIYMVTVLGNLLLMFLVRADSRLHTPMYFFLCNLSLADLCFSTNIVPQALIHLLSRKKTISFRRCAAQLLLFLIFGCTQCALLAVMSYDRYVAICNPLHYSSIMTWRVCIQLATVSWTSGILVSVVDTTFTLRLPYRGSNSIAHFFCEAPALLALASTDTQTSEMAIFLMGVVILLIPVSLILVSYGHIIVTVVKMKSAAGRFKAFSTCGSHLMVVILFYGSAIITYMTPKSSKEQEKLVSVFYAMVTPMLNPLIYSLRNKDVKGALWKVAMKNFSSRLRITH
Settings: stereoisomer not certain
Method in brief: as §1

Row | SMILES | odorant receptor agonist call
39 | C=CCc1ccccc1 | inactive
40 | O=c1cc(O)c2ccccc2o1 | inactive
41 | CCC1CCC(=O)O1 (centres undefined) | inactive
42 | C=CCOC(=O)Cc1ccccc1 | inactive

Molecular target: T6, UniProt Q8VG53
T6 sequence (whole entry): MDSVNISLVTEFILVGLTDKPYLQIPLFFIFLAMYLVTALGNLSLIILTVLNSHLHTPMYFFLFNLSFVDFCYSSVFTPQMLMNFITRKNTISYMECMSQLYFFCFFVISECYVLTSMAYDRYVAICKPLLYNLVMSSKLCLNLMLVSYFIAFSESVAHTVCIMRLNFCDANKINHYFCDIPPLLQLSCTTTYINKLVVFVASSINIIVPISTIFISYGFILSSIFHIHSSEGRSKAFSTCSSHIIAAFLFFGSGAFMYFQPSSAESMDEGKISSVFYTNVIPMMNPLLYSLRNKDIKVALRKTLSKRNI
Settings: stereoisomer not certain
Method in brief: as §1

Row | SMILES | odorant receptor agonist call
43 | O=CC=Cc1ccccc1 | inactive
44 | Oc1ccccc1Br | inactive
45 | O=Cc1ccc2c(c1)OCO2 | inactive
46 | C=C(C)C1CC=C(C=O)CC1 (centres undefined) | inactive
47 | OCc1ccc2c(c1)OCO2 | inactive
48 | Cc1ccc(OC(=O)Cc2ccccc2)cc1 | inactive
49 | CCCCC(Br)C(=O)O (centres undefined) | inactive
50 | O=c1cc(O)c2ccccc2o1 | inactive
51 | CCCCCCC(Br)C(=O)O (centres undefined) | inactive
52 | C=CCOC(=O)Cc1ccccc1 | inactive
53 | COc1ccc(C=O)cc1 | inactive
54 | O=Cc1ccccc1 | inactive
